In ChEMBL document CHEMBL1132600:

Experiments:
[1] = substrate: CCCCC/C=C\C/C=C\C/C=C\C/C=C\CCCC(=O)Nc1ccccc1O
[2] = substrate: CCCCC/C=C\C/C=C\C/C=C\C/C=C\CCCC(=O)Nc1ccccc1O; assay: (§1) Km value for hydrolysis by rat brain microsomal anandamide amidohydrolase (AAH).
In short: (§2)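 Sprague–Dawley rat brain microsomes (105000g pellet) at 0.3 mg/mL protein, 37 °C, pH 7.4, BSA as carrier. Varied substrate concentrations, sampled at least four times within the linear initial range. Arachidonic acid formed measured by RP-HPLC (UV 204 nm, calibration curve). Initial velocity vs substrate concentration fitted to Michaelis–Menten.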

[3] = substrate: CCCCC/C=C\C/C=C\C/C=C\C/C=C\CCCC(N)=O; assay: as §1
In short: as §2

[4] = substrate: CCCCC/C=C\C/C=C\C/C=C\C/C=C\CCCC(=O)NCCO; assay: as §1
In short: as §2

[5] = substrate: CCCCC/C=C\C/C=C\C/C=C\C/C=C\CCCC(=O)N[C@H](C)CO; assay: as §1
In short: as §2

[6] = substrate: CCCCC/C=C\C/C=C\C/C=C\C/C=C\CCCC(=O)N[C@@H](C)CO; assay: as §1
In short: as §2

[7] = substrate: CCCCC/C=C\C/C=C\C/C=C\C/C=C\CCCC(N)=O; assay: (§3) V max value for hydrolysis by rat brain microsomal anandamide amidohydrolase (AAH).
In short: as §2

[8] = substrate: CCCCC/C=C\C/C=C\C/C=C\C/C=C\CCCC(=O)NCCO; assay: as §3
In short: as §2

[9] = substrate: CCCCC/C=C\C/C=C\C/C=C\C/C=C\CCCC(=O)N[C@H](C)CO; assay: as §3
In short: as §2

[10] = substrate: CCCCC/C=C\C/C=C\C/C=C\C/C=C\CCCC(=O)N[C@@H](C)CO; assay: as §3
In short: as §2

B1: Fatty-acid amide hydrolase 1 (Rattus norvegicus), P97612 (protein)
chain: MVLSEVWTTLSGVSGVCLACSLLSAAVVLRWTGRQKARGAATRARQKQRASLETMDKAVQRFRLQNPDLDSEALLTLPLLQLVQKLQSGELSPEAVFFTYLGKAWEVNKGTNCVTSYLTDCETQLSQAPRQGLLYGVPVSLKECFSYKGHDSTLGLSLNEGMPSESDCVVVQVLKLQGAVPFVHTNVPQSMLSFDCSNPLFGQTMNPWKSSKSPGGSSGGEGALIGSGGSPLGLGTDIGGSIRFPSAFCGICGLKPTGNRLSKSGLKGCVYGQTAVQLSLGPMARDVESLALCLKALLCEHLFTLDPTVPPLPFREEVYRSSRPLRVGYYETDNYTMPSPAMRRALIETKQRLEAAGHTLIPFLPNNIPYALEVLSAGGLFSDGGRSFLQNFKGDFVDPCLGDLILILRLPSWFKRLLSLLLKPLFPRLAAFLNSMRPRSAEKLWKLQHEIEMYRQSVIAQWKAMNLDVLLTPMLGPALDLNTPGRATGAISYTVLYNCLDFPAGVVPVTTVTAEDDAQMELYKGYFGDIWDIILKKAMKNSVGLPVAVQCVALPWQEELCLRFMREVEQLMTPQKQPS
B1 gave a Vmax (nM min-1 mg-1) [1] of 3.17, a Km [2] of 7.31 µM and a Km [3] of 2.34 µM. It also gave a Km [4] of 2.78 µM, a Km [5] of 33 µM and a Km [6] of 7.94 µM. For the same protein, the Vmax (nM min-1 mg-1) [7] was 2.89, the Vmax (nM min-1 mg-1) [8] was 1.4 and the Vmax (nM min-1 mg-1) [9] was 0.37. The Vmax (nM min-1 mg-1) [10] was 0.39.
